Bioassay records (PubChem BioAssay)
Shown are actives, neighbours in structure and some others; about 5.1% of the full set was active somewhere.
STAT3 inh-1 – STAT3 signaling inhibition; U3A cells, IL-6 STAT3-luciferase reporter, luminescence; host cell line lacks STAT1; inhibition, % at 5.5 µM; 190,000 compounds, 0.89% hits; AID 862;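 active = inhibition above the mean inhibition across all screened compounds plus 3 SD, cut at about 44% in these data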;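 also: 0% = DMSO only wells and 100% = 100 µM nifuroxazide control wells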
STAT1 blocker – reduces IFN-gamma driven STAT1 reporter signal; NIH 3T3 STAT1-luciferase reporter, luminescence; 200,000 compounds, 0.35% hits; inhibition, % at 5.5 µM;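 active = inhibition above a set limit, the mean inhibition across all tested compounds plus 3 SD, cut at about 34% in these data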;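 also: 0% = IFN-gamma with DMSO and 100% = IFN-gamma with 300 µM nifuroxazide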
APP 5'UTR act – APP 5'UTR luciferase reporter activation; SH-SY5Y APP 5'UTR luciferase reporter, luminescence; zero percent = DMSO vehicle wells; activation, % at 2 µM; 190,000 compounds, 1% hits;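 active = activation above a set limit, based on mean plus 3 SD of controls, cut at about 140% in these data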
STAT3 activator – STAT3 signaling activation. U3A cells, IL-6 STAT3-luciferase reporter, luminescence; 100% = signal with IL-6 EC80 alone. activation (% of control), % at 5.6 µM. 190,000 compounds, 0.91% hits;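 active = activation above the screen-wide mean of compound activation plus 3 SD, cut at about 130% in these data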;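 also: 0% = background luminescence of wells with medium and substrate only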
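System – human U3A cells carrying STAT3-luciferase construct · Probe or stimulus – Interleukin-6, 33 ng/mL · Schedule – compound 1 h, then IL-6 6 h at 37 °C · Signal – luminescence from STAT3-driven luciferase reporter · Evaluation – percent of IL-6-only median luminescence · Benchmarks – IL-6-only high control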
STAT1 act – increases IFN-gamma driven STAT1 reporter signal | NIH 3T3 STAT1-luciferase reporter, luminescence; 100% = IFN-gamma alone, no compound | activation (% of control), % at 5.5 µM | 200,000 compounds, 2.6% hits;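 active = activation above the screen-wide mean activation plus 3 SD, cut at about 130% in these data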;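 also: raw ratio to IFN-gamma control signal so 100% means no change and 0% no light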
NF-kB neuron act – NF-kB expression increase, human neuronal cells | NF-kB reporter expression; active compounds read high | fold change at 12.5 µM | 190,000 compounds, 1.6% hits; in the data active = fold change above about 3.3
STAT3 inh-2 – confirmation of STAT3 signaling inhibitors. shares compounds with STAT3 inh-1. U3A cells, IL-6 STAT3 luciferase reporter, luminescence; cell line lacks STAT1. inhibition, % at 5.7 µM. 1,200 compounds, 45% hits;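 active = inhibition above the hit cutoff computed for the primary STAT3 screen, cut at about 44% in these data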;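 also: 0% = IL-6 plus DMSO and 100% = IL-6 plus nifuroxazide control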
NFkB inh STAT3ct – inhibits NF-kappaB, counter-screen to STAT3 inhibitors | 1,200 compounds, 36% hits | shares compounds with STAT3 inh-1 | HEK293T NF-kB luciferase reporter, TNF-alpha induced | inhibition, % at 5.7 µM | AID 1308;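 active = inhibition above the mean of solvent-only control wells plus 3 SD, cutoff set per campaign, cut at about 13% in these data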;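 also: 0% = TNF-alpha with DMSO and 100% = TNF-alpha with MG high control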
STAT1 inh STAT3c – inhibits STAT1, counter-screen to STAT3 inhibitors; shares compounds with STAT3 inh-1; NIH 3T3 STAT1-luciferase reporter, IFN-gamma induced, luminescence; inhibition, % at 5.7 µM; 1,200 compounds, 27% hits; AID 1317;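 active = inhibition above the mean plus 3 SD of solvent-only control wells, limit set per screening run, cut at about 16% in these data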;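 also: 0% = DMSO with IFN-gamma and 100% = nifuroxazide control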
* marks the source's active call; other numbers are inactive results; . = no result shown.

SMILES	STAT3 inh-1	STAT1 blocker	APP 5'UTR act	STAT3 activator	STAT1 act	NF-kB neuron act	STAT3 inh-2	NFkB inh STAT3ct	STAT1 inh STAT3c
CC(C)(c1ccccc1)c1ccc(OCC(O)CNC2CCN(Cc3ccccc3)CC2)cc1 (stereo not drawn)	1	0	-6	100	100	2.4	.	.	.
O=C(NCc1ccccc1)c1noc2c1CCCC2	-1	2	0	106	99	1.4	.	.	.
O=C(Nc1ccc(Cl)cc1C(F)(F)F)c1ccccc1	1	-10	1	104	109	1.4	.	.	.
COc1ccccc1NC(=O)Nc1nnc(CC(=O)Nc2ccccc2C)s1	-7	4	1	107	94	1	.	.	.
CC1=CC(=O)c2ccccc2C1=O	-18	-7	22	118	106	0.87	.	.	.
CC[n+]1c(C=C2C=C(C)OC(C)=C2)sc2ccccc21	84*	29	-9	31	74	0.85	85*	27*	4
COc1ccc(Nc2oc(COc3ccc(Cl)cc3)nc2C#N)cc1	47*	2	4	64	98	0.84	31	0	8
Cc1ccc(Nc2nnc(-c3ccncc3)s2)c(Br)c1	17	0	31	82	100	0.71	.	.	.
CC1CCN(c2nc3ccc(C(=O)N4CCN(Cc5ccc6c(c5)OCO6)CC4)cc3s2)CC1	49*	-22	57	65	120	1.6	26	-9	-49
Cc1ccc(SCC(=O)Nc2ccc(N3CCN(c4ccccc4)CC3)c(F)c2)cc1	-1	-4	6	106	103	1.1	.	.	.
COc1cccc(NC(=O)Nc2ccc3c(c2)nc(C)n3C)c1	54*	7	112	57	92	5.7*	12	-15	-39
Cc1nn(C(C)C(=O)NCC2CCCO2)c(C)c1[N+](=O)[O-] (stereo not drawn)	10	-6	9	97	104	1.1	.	.	.
Cc1sc2ncnc(NC3CCN(Cc4ccccc4)CC3)c2c1C	45*	33	-5	64	69	0.98	62*	16*	25*
O=C(N/N=C/c1cccc(Oc2ccccc2)c1)c1cc[n+]([O-])cc1	10	-9	4	95	105	0.93	.	.	.
O=C(CCc1nnc(CCC2CCCCC2)o1)NCc1ccon1	5	-2	5	100	100	1.5	.	.	.
CCOC(=O)C1=C(C)N=c2s/c(=C/c3ccccc3)c(=O)n2C1c1ccc(OC)c(OC)c1 (stereo not drawn)	2	-2	4	108	102	1.2	.	.	.
O=S(=O)(NCC1CCCO1)c1ccc(-c2ccc(S(=O)(=O)NCC3CCCO3)cc2)cc1 (stereo not drawn)	78*	25	-6	38	76	1.1	84*	33*	22*
COC(=O)Oc1ccc(/C=N/NC(=O)CN(c2ccccc2Cl)S(C)(=O)=O)cc1OC	0	6	13	98	94	0.83	.	.	.
CCOC(=O)c1oc2ccc(S(=O)(=O)Nc3ccc4c(c3)n(C)c(=O)n4C)cc2c1C	60*	16	11	53	85	0.49	57*	10	14
CC(=O)/C(N=Nc1ccc2c(c1)OCCO2)=C(\C)O	68*	19	16	44	82	2	-6	-10	-92
Cc1nn(C)cc1/C=N\NC(=O)c1ccc2c(c1)c(C)c(C)n2Cc1ccccc1	27	3	-37	76	97	0.98	.	.	.
O=C1COc2ccc(N3C(=O)c4ccccc4C3=O)cc2N1	7	-6	-2	98	104	1	.	.	.
CC1CCCCN1C(=O)Nc1cccc(C(F)(F)F)c1 (stereo not drawn)	0	-1	1	102	100	1.7	.	.	.
CC1C/C(=C/c2ccncc2)C(=O)/C(=C/c2ccncc2)C1 (stereo not drawn)	53*	26	-95	57	75	0.23	44*	-20	19*
COc1ccc(/C=N/NC(=O)c2ccc(N)cc2)cc1Cn1cc([N+](=O)[O-])cn1	-2	-4	-12	106	102	0.9	.	.	.
SMILES	STAT3 inh-1	STAT1 blocker	APP 5'UTR act	STAT3 activator	STAT1 act	NF-kB neuron act	STAT3 inh-2	NFkB inh STAT3ct	STAT1 inh STAT3c
O=C(COC(=O)c1cncc(Br)c1)NC1CCCC1	5	-1	1	97	100	0.9	.	.	.
COc1ccc(C(=O)NCc2ccc(-c3nc4ccccc4s3)cc2)cc1OC	12	-22	52	94	121	1.7	.	.	.
Cc1cc(NCCCn2ccnc2)n2ncc(-c3ccccc3)c2n1	74*	27	102	37	76	0.92	21	25*	-57
O=C(CN1CCOCC1)Nc1ccc(Oc2ccccc2)cc1	7	9	2	96	91	1.2	.	.	.
Cc1ccc(CNS(=O)(=O)N(C)C)cc1	-4	-7	-6	111	107	1	.	.	.
Cc1cc(C=C2C(=O)c3ccccc3C2=O)c(C)n1-c1ccccc1	75*	13	43	43	88	0.32	13	6	-19
Cc1ccc(C)c(N=Nc2ccc(O)c3ncccc23)c1	46*	17	-33	63	83	0.56	-23	-22	-41
O=C(COc1ccc(Cl)cc1)Nc1ncc([N+](=O)[O-])s1	48*	31	116	63	70	2.1	8	-9	-42
O=C(N/N=C/c1ccc(C(F)(F)F)cc1)c1ccc(O)cc1	14	-14	33	91	112	1.8	.	.	.
O=C(Nc1ccc(S(=O)(=O)Nc2ccc(F)cc2)cc1)c1ccc(CN2CCOCC2)cc1	80*	6	-15	35	92	0.61	84*	30*	14
COc1ccc2nc3c(cc2c1)c(NC(=O)c1cccs1)nn3CC(C)C	59*	7	-43	51	94	0.44	54*	-10	2
Cc1cc(NC(=O)Cc2ccccc2)c2ccccc2n1	72*	32	6	40	70	1	69*	22*	25*
Cc1nn(C)c(Cl)c1NC(=O)OCc1ccc(Cl)cc1Cl	51*	21	-11	64	81	0.67	36	8	5
Cc1ccc(CNC(=O)CCNC(=O)c2ccco2)cc1	-2	4	0	104	97	1.2	.	.	.
NNC(=O)c1cccc(COc2ccccc2Br)c1	71*	22	173*	39	80	2.5	61*	-10	10
